Key:
Assay type in all cases: physicochemical
[1] = Solvolytic stability of difluoro-dioxaborinins by 19F NMR in water/DMSO; settings: for times more resistant to solvolysis than 1: in 50 M H2O; for Stability (t1/2, h) 10% H2O/90% DMSO / Stability (t1/2, h) 90% H2O/10% DMSO: solvolysis half-life, 19F NMR, 25 °C; for Stability (t1/2, h) 10% H2O/90% DMSO: 10% H2O/90% DMSO (5.55 M H2O); for Stability (t1/2, h) 90% H2O/10% DMSO: 90% H2O/10% DMSO (50 M H2O); for Fold increase in stability (90% to 10% H2O): solvolysis in 5.5 M H2O vs. 50 M H2O; for fold more rapid solvolysis than 5: determined in 5.55 M H2O; for relative solvolytic stability (in words): comparison among Figure 2 / Table 1 compounds, 10% water/90% DMSO
Outline: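 Test compound was held in 10% or 90% aqueous DMSO, with aqueous portions in 1X PBS (pH 7.4, 10 mM), and 19F NMR spectra were integrated over time. The fraction of 19F on the test compound was taken as its integral divided by the sum of all fluoride integrals. Fractions versus time were fitted to P = exp(−k*t), and half-lives were derived from k.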

[2] = Water solubility judged by silica TLC with water as the mobile phase
Optical properties = settings: for Abs (nm) / Em (nm) / Extinction Coefficient (cm^−1M^−1) / Stokes Shift (nm): in methanol; for Quantum yield (%, in Methanol): quinine bisulfate as the reference

SMILES: CCC1=C(C)O[B-](F)(F)[O+]=C1C [Compound 3, 5-Ethyl-2,2-difluoro-4,6-dimethyl-2H-1λ^3,3,2λ^4-dioxaborinine]
- times more resistant to solvolysis than 1 [1]: 5.6 times
- Stability (t1/2, h) 10% H2O/90% DMSO [1]: 53.9 ± 1.5 h
- Stability (t1/2, h) 90% H2O/10% DMSO [1]: 15.2 ± 0.5 h
- Fold increase in stability (90% to 10% H2O) [1]: 3.5 fold
- water solubility (in words) [2]: water solubility that allowed them to be resolved on silica TLC with water as the mobile phase
- Abs (nm) (Optical properties): 303 nm
- Em (nm) (Optical properties): 306 nm
- Extinction Coefficient (cm^−1M^−1) (Optical properties): 12,000 cm^−1M^−1
- Stokes Shift (nm) (Optical properties): 3 nm

SMILES: COc1cc(/C=C/C2=CC(/C=C/c3ccc(OC(=O)CCN4C(=O)C=CC4=O)c(OC)c3)=[O+][B-](F)(F)O2)ccc1OC(=O)CCN1C(=O)C=CC1=O [Compound 10, ((1E,1′E)-(2,2-difluoro-2H-1λ^3,3,2λ^4-dioxaborinine-4,6-diyl)bis(ethene-2,1-diyl))bis(2-methoxy-4,1-phenylene) bis(3-(2,5-dioxo-2,5-dihydro-1H-pyrrol-1-yl)propanoate)]
- fold more rapid solvolysis than 5 [1]: 24 fold
- Stability (t1/2, h) 10% H2O/90% DMSO [1]: 16.0 ± 0.2 h
- Abs (nm) (Optical properties): 434 nm
- Em (nm) (Optical properties): 509 nm
- Extinction Coefficient (cm^−1M^−1) (Optical properties): 54,000 cm^−1M^−1
- Stokes Shift (nm) (Optical properties): 75 nm
- Quantum yield (%, in Methanol) (Optical properties): 3.1%

SMILES: CC1=[O+][B-](F)(F)OC(C)=C1C [Compound 2, 2,2-Difluoro-4,5,6-trimethyl-2H-1λ^3,3,2λ^4-dioxaborinine]
- times more resistant to solvolysis than 1 [1]: 6.2 times
- Stability (t1/2, h) 10% H2O/90% DMSO [1]: 53.9 ± 1.1 h
- Stability (t1/2, h) 90% H2O/10% DMSO [1]: 17.1 ± 0.7 h
- Fold increase in stability (90% to 10% H2O) [1]: 3.2 fold
- water solubility (in words) [2]: water solubility that allowed them to be resolved on silica TLC with water as the mobile phase
- Abs (nm) (Optical properties): 303 nm
- Em (nm) (Optical properties): 307 nm
- Extinction Coefficient (cm^−1M^−1) (Optical properties): 12,200 cm^−1M^−1
- Stokes Shift (nm) (Optical properties): 4 nm

SMILES: CC1=CC(C)=[O+][B-](F)(F)O1 [Compound 1, 2,2-Difluoro-4,6-dimethyl-2H-1λ^3,3,2λ^4-dioxaborinine]
- solvolysis in the absence of water ([1]; 100% DMSO): not observed
- fraction decomposed at 110 min (one F-18 half-life) post i.v. injection ([1]; assuming the in vitro solvolysis rate translates in vivo): 37%
- relative solvolytic stability (in words) [1]: second most rapid difluoro-dioxaborinin to undergo aqueous solvolysis
- Stability (t1/2, h) 10% H2O/90% DMSO [1]: 7.63 ± 0.18 h
- Stability (t1/2, h) 90% H2O/10% DMSO [1]: 2.73 ± 0.02 h
- Fold increase in stability (90% to 10% H2O) [1]: 2.8 fold
- water solubility (in words) [2]: water solubility that allowed them to be resolved on silica TLC with water as the mobile phase
- Abs (nm) (Optical properties): 279 nm
- Em (nm) (Optical properties): 305 nm
- Extinction Coefficient (cm^−1M^−1) (Optical properties): 9,180 cm^−1M^−1
- Stokes Shift (nm) (Optical properties): 26 nm

SMILES: CC1=C2CCCCC2=[O+][B-](F)(F)O1 [Compound 15, 2,2-Difluoro-4-methyl-5,6,7,8-tetrahydro-2H-1λ^3,2λ^4-benzo[e][1,3,2]dioxaborinine]
- times more resistant to solvolysis than 1 [1]: 2.5 times
- Stability (t1/2, h) 10% H2O/90% DMSO [1]: 33.7 ± 1.1 h
- Stability (t1/2, h) 90% H2O/10% DMSO [1]: 6.75 ± 0.19 h
- Fold increase in stability (90% to 10% H2O) [1]: 5.0 fold
- water solubility (in words) [2]: water solubility that allowed them to be resolved on silica TLC with water as the mobile phase
- Abs (nm) (Optical properties): 303 nm
- Em (nm) (Optical properties): 307 nm
- Extinction Coefficient (cm^−1M^−1) (Optical properties): 12,000 cm^−1M^−1
- Stokes Shift (nm) (Optical properties): 4 nm

SMILES: CCOC(=O)CCC1=C(C)O[B-](F)(F)[O+]=C1C [Compound 6, Ethyl 3-(2,2-difluoro-4,6-dimethyl-2H-1λ^3,3,2λ^4-dioxaborinin-5-yl)propanoate]
- times more resistant to solvolysis than 1 [1]: 1.9 times
- Stability (t1/2, h) 10% H2O/90% DMSO [1]: 24.6 ± 0.5 h
- Stability (t1/2, h) 90% H2O/10% DMSO [1]: 5.19 ± 0.15 h
- Fold increase in stability (90% to 10% H2O) [1]: 4.7 fold
- water solubility (in words) [2]: water solubility that allowed them to be resolved on silica TLC with water as the mobile phase
- Abs (nm) (Optical properties): 301 nm
- Em (nm) (Optical properties): 307 nm
- Extinction Coefficient (cm^−1M^−1) (Optical properties): 12,600 cm^−1M^−1
- Stokes Shift (nm) (Optical properties): 6 nm

SMILES: CC1=CC(c2ccccc2)=[O+][B-](F)(F)O1 [Compound 14, 2,2-Difluoro-4-methyl-6-phenyl-2H-1λ^3,3,2λ^4-dioxaborinine]
- solvolysis half-life compared with F-18 nuclear decay half-life ([1]; Table 1 conditions): > 1.83 h
- relative solvolytic stability (in words) [1]: least stable
- Stability (t1/2, h) 10% H2O/90% DMSO [1]: 4.46 ± 0.05 h
- Abs (nm) (Optical properties): 325 nm
- Em (nm) (Optical properties): 328 nm
- Extinction Coefficient (cm^−1M^−1) (Optical properties): 19,800 cm^−1M^−1
- Stokes Shift (nm) (Optical properties): 3 nm

SMILES: COc1cc(/C=C/C2=CC(/C=C/c3ccc(OC(=O)c4c(F)cc(F)cc4F)c(OC)c3)=[O+][B-](F)(F)O2)ccc1OC(=O)c1c(F)cc(F)cc1F [Compound 9, ((1E,1′E)-(2,2-difluoro-2H-1λ^3,3,2λ^4-dioxaborinine-4,6-diyl)bis(ethene-2,1-diyl))bis(2-methoxy-4,1-phenylene) bis(2,4,6-trifluorobenzoate)]
- fold more rapid solvolysis than 5 [1]: 33 fold
- Stability (t1/2, h) 10% H2O/90% DMSO [1]: 11.9 ± 0.4 h
- Abs (nm) (Optical properties): 430 nm
- Em (nm) (Optical properties): 512 nm
- Extinction Coefficient (cm^−1M^−1) (Optical properties): 50,800 cm^−1M^−1
- Stokes Shift (nm) (Optical properties): 82 nm
- Quantum yield (%, in Methanol) (Optical properties): 3.0%

Source: publication PMC8399557 (Journal of medicinal chemistry, 2020)
